ChEMBL document CHEMBL4024754, “Development of Potent, Protease-Resistant Agonists of the Parathyroid Hormone Receptor with Broad β Residue Distribution” (J Med Chem, 2017)
The source made the active and inactive calls. The calls are words filed in the database; no cut-off is given here. Numbered stars: 1 amine (or outer) side, 2 acyl side, 3 side chain; on linkers, the order of the positions; unused ones are H or OH. Square brackets hold non-standard residues; d marks the D form. Peptide text beside a SMILES is read from it. * marks the point of attachment. NH(1S,2S-2-CONH2-cPent) = NC(=O)[C@H]1CCC[C@@H]1N*; ACPC(1S,2S) = N[C@H]1CCC[C@@H]1C(=O)*; X1 = O=C([C@H]1CCC[C@@H]1N[*:1])[*:2]; X2 = O=C([C@H]1CNC[C@@H]1N[*:1])[*:2]; hArg = N=C(N)NCCCC[C@H](N)C(=O)O; Aib = CC(C)(N)C(=O)O

What was measured:
[1] = molecular target: T1, Parathyroid hormone/parathyroid hormone-related peptide receptor (Homo sapiens, UniProt Q03431); test: Agonist activity at human PTH1 receptor expressed in human GP2.3 cells assessed as induction of cAMP after 12 to 20 mins by luciferase reporter gene assay; format: functional, cell-based; conditions: read-out: EC50
T1 sequence (Q03431 whole entry): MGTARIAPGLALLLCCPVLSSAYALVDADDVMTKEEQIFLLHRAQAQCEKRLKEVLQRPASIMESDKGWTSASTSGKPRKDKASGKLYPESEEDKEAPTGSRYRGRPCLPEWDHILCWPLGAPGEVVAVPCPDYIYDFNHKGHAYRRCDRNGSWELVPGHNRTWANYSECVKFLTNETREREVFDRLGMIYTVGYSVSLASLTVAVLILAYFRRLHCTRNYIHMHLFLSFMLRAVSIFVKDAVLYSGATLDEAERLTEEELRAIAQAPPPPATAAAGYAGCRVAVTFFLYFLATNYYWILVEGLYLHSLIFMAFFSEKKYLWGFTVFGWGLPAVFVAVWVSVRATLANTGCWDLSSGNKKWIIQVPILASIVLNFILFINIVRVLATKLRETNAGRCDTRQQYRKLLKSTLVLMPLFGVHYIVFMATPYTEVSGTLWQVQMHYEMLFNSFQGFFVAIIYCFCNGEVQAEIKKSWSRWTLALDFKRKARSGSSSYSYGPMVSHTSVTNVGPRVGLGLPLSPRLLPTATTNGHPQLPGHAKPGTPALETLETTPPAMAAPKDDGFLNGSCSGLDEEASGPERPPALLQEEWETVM

[2] = molecular target: T2, Parathyroid hormone/parathyroid hormone-related peptide receptor (Homo sapiens) (UniProt Q03431); test: Agonist activity at human PTH1 receptor expressed in human GP2.3 cells assessed as induction of cAMP after 12 to 20 mins by luciferase reporter gene assay relative to PTH(1 to 34 residues)-NH2; format: functional, cell-based
T2 sequence (whole entry): T1 sequence (Q03431 whole entry)

[3] = Drug metabolism in Sprague-Dawley rat kidney homogenates assessed as protease-mediated metabolite formation at 12 uM after 4 hrs by MALDI-TOF-MS analysis; format: ADME, tissue-based; conditions: tissue homogenate
Outline: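 Perfused female Sprague-Dawley kidney homogenate in 50 mM Tris-HCl pH 7.4, diluted to 2.5 mg protein/mL. Peptide spiked at 50 μg/mL (~12 μM) and incubated at 37 °C. Timed samples quenched with equal volume 1% TFA, centrifuged, dried, reconstituted in 0.1% formic acid, mixed with DHB matrix. Fragments identified by MALDI-TOF MS.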

[4] = molecular target: T2, Parathyroid hormone/parathyroid hormone-related peptide receptor (Homo sapiens); test: Agonist activity at human PTH1 receptor expressed in human GP2.3 cells assessed as induction of cAMP at 12 uM preincubated with Sprague-Dawley rat kidney homogenates for 60 mins followed by compound transfer to GP2.3 cells measured after 12 to 20 mins by luciferase reporter gene assay; format: functional, cell-based
Outline: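 Female Sprague-Dawley rat kidney homogenate (50 mM Tris-HCl pH 7.4, 2000g supernatant). 1 mM peptide stock diluted 1:85 (~12 μM), incubated at indicated times. Quenched 1:1 with acetonitrile/TFA solution, diluted to 1000−1 nM, and added 1:10 to GP2.3 cells preincubated 30 min with 0.5 mM D-luciferin. Sigmoidal variable-slope fit. Two replicates.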

pepsin = test: Stability in simulated gastric fluid assessed as pig pepsin-mediated proteolysis by measuring half life at 40 uM by RP-HPLC analysis; format: ADME, Sus scrofa; conditions: simulated gastric fluid with pig pepsin
Outline: (§1)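 Peptide at 200 μM (from 1 mM stock in 10 mM acetic acid) incubated at 37 °C in fresh SGF (NaCl, porcine pepsin, HCl, pH ~1.2). Quenched by 10× PBS to neutral pH (40 μM). Duplicate reactions. Intact peptide measured by RP-HPLC peak area. For bioactivity, samples diluted into CO2-independent medium and added to luciferin-loaded GP2.3 cells at 100 nM−0.1 nM final.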

[5] = molecular target: T2, Parathyroid hormone/parathyroid hormone-related peptide receptor (Homo sapiens); test: Agonist activity at human PTH1 receptor expressed in human GP2.3 cells assessed as induction of cAMP at 0.1 to 100 nM preincubated with SGF for 4 hrs followed by compound transfer to GP2.3 cells by luciferase reporter gene assay; format: functional, cell-based; outline: as §1
[6] = molecular target: T2, Parathyroid hormone/parathyroid hormone-related peptide receptor (Homo sapiens); test: Agonist activity at human PTH1 receptor expressed in human GP2.3 cells assessed as induction of cAMP at 0.1 to 100 nM preincubated with SIF for 10 mins followed by compound transfer to GP2.3 cells by luciferase reporter gene assay; format: functional, cell-based
Outline: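 Simulated intestinal fluid containing pancreatin, pH 6.8, prepared fresh and kept at 37 °C. Peptide incubated in it as for gastric fluid. Quenched 1:1 with 50% acetonitrile/1% TFA. Quenched samples serially diluted in CO2-independent medium and applied to luciferin-preloaded GP2.3 cells at 100−0.1 nM final. Luminescence read. Two technical replicates.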

Mus musculus [7] = test: In vivo induction of excessive bloodstream calcium concentration in CD1 mouse at 20 nmol/kg, sc up to 2 hrs by Ca2+/pH analyzer; format: organism-based
Outline: (§2)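 Female CD1 mice (9−12 weeks), n = 5, given 20 nmol/kg subcutaneously in 10 mM citrate/150 mM NaCl/0.05% Tween-80, pH 5.0. Tail vein blood taken before and at times after dosing. Ca2+ measured by Ca2+/pH analyzer. One-way ANOVA with Dunnett's test vs vehicle. Mean ± SEM.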

Mus musculus [8] = test: In vivo induction of excessive bloodstream calcium concentration in CD1 mouse at 20 nmol/kg, sc after 2 hrs by Ca2+/pH analyzer; format: organism-based; outline: as §2
Blood = test: Drug level in CD1 mouse blood at 20 nmol/kg, sc measured up to 2 hrs; format: ADME, organism-based; conditions: in vivo
Outline: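 Female CD1 mice, n = 5, 20 nmol/kg subcutaneously in citrate/NaCl/Tween-80 vehicle, pH 5.0. 2 μL serum from timed bleeds, mixed with CO2-independent medium, added to GP2.3 cells. Luminescence converted to peptide concentration via a standard curve.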

[9] = molecular target: T2, Parathyroid hormone/parathyroid hormone-related peptide receptor (Homo sapiens); test: Displacement of [125I]-PTH(1 to 34 residues) from R0 state of human PTHR1 expressed in African green monkey COS7 cell membranes incubated for >1 hr in presence of GTPgammaS by gamma radiation method
[10] = Half life in Sprague-Dawley rat kidney homogenates at 12 uM by HPLC-MS analysis; format: ADME, tissue-based
Outline: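 Kidney homogenate (2.5 mg protein/mL, pH 7.4 Tris) spiked with peptide at 50 μg/mL (~12 μM), 37 °C, sampled 0−120 min. […] C18 UHPLC–Orbitrap MS quantified via y32 ion area ratio against calibration standards. Exponential decay fit, mean ± SD of two replicates.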

[11] = molecular target: T2, Parathyroid hormone/parathyroid hormone-related peptide receptor (Homo sapiens); test: Agonist activity at human PTH1 receptor expressed in human GP2.3 cells assessed as induction of cAMP at 0.1 to 100 nM preincubated with protease activity quenched SGF up to 4 hrs followed by compound transfer to GP2.3 cells by luciferase reporter gene assay; format: functional, cell-based
Outline: (§3)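 Control samples: simulated gastric fluid neutralized with 10× PBS, or intestinal fluid mixed with acetonitrile/TFA quench solution, before adding peptide. Gastric controls held up to 4 h. Then diluted and tested on luciferin-loaded GP2.3 cells at 100−0.1 nM final, alongside freshly prepared peptide.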

[12] = molecular target: T2, Parathyroid hormone/parathyroid hormone-related peptide receptor (Homo sapiens); test: Agonist activity at human PTH1 receptor expressed in human GP2.3 cells assessed as induction of cAMP at 0.1 to 100 nM preincubated with protease activity quenched SIF followed by compound transfer to GP2.3 cells by luciferase reporter gene assay; format: functional, cell-based; outline: as §3

EC50 [1]: 0.48 to 0.78 nM
fold change (FC) [2]: 7.1 to 9.5
Drug metabolism [3]: Metabolite_Notdetected
Activity [4]: Active
half-life at 40 µM (pepsin): 4 h
Activity [5]: Active
Activity [6]: Active
Drug uptake (Blood): Not Active
inhibition [9]: Active
half-life at 12 µM [10]: 0.517 h
Activity [11]: Active
Activity [12]: Active
Structure (SMILES): CSCC[C@H](NC(=O)[C@H]1CCC[C@@H]1NC(=O)[C@H](CCC(N)=O)NC(=O)[C@H]1CCC[C@@H]1NC(=O)[C@H](CCC(=O)O)NC(=O)C(C)(C)NC(=O)[C@@H](NC(=O)[C@H]1CCC[C@@H]1N)C(C)C)C(=O)N[C@@H](Cc1cnc[nH]1)C(=O)N[C@@H](CCC(N)=O)C(=O)N[C@@H](CCCCNC(=N)N)C(=O)N[C@@H](C)C(=O)N[C@@H](CCCCN)C(=O)N[C@H]1CCC[C@@H]1C(=O)N[C@@H](CC(C)C)C(=O)N[C@@H](CC(N)=O)C(=O)N[C@@H](CO)C(=O)N[C@H]1CCC[C@@H]1C(=O)N[C@@H](CCCNC(=N)N)C(=O)N[C@@H](CCCNC(=N)N)C(=O)N[C@H](C(=O)N[C@H]1CNC[C@@H]1C(=O)N[C@@H](Cc1c[nH]c2ccccc12)C(=O)N[C@@H](CC(C)C)C(=O)N[C@@H](CCCNC(=N)N)C(=O)N[C@H]1CNC[C@@H]1C(=O)N[C@@H](CCCCN)C(=O)N[C@@H](CC(C)C)C(=O)N[C@@H](CCC(N)=O)C(=O)N[C@H]1CCC[C@@H]1C(=O)N[C@H](C(=O)N[C@@H](Cc1cnc[nH]1)C(=O)N[C@@H](CC(N)=O)C(=O)N[C@H]1CCC[C@@H]1C(N)=O)C(C)C)C(C)C ({ACPC(1S,2S)}-V[Aib]E[X1]Q[X1]MHQ[hArg]AK[X1]LNS[X1]RRV[X2]WLR[X2]KLQ[X1]VHN-{NH(1S,2S-2-CONH2-cPent)})
Activity (Mus musculus [7]): Toxic
Activity (Mus musculus [8]): Non-Toxic
